# Source: ChEMBL document CHEMBL2331196, “Solvent Selection for Insoluble Ligands, a Challenge for Biological Assay Development: A TNF-α/SPD304 Study” (ACS Med Chem Lett, 2013)
# Assays:
# Assay type in all cases: physicochemical
# [1] = Solubility of the compound in citrate-phosphate buffer at pH 6.5
# In short: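 The compound was diluted from a 10 mM aqueous stock (pH about 1) into 10 mM citrate-phosphate buffer, pH 6.5, with no organic cosolvent. After centrifugation, soluble material was quantified by UV absorbance at 252 nm. The resuspended precipitate was also measured. Values are the mean of four independent measurements.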
# [2] = Solubility of the compound in 2.5 % PEG5000 by UV/visible spectroscopy
# In short: (§1)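 The compound was diluted from a 10 mM aqueous stock of its HCl salt into 10 mM citrate-phosphate buffer, pH 6.5, containing the organic solvent at the stated % (v/v). Samples were centrifuged, and soluble material was read by UV absorbance at 252 nm. The pellet was resuspended in pure solvent and read as a check. Values are the mean of four independent measurements.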
# [3] = Solubility of the compound in 5 % PEG5000 by UV/visible spectroscopy; in short: as §1
# [4] = Solubility of the compound in 10 % PEG5000 by UV/visible spectroscopy; in short: as §1
# [5] = Solubility of the compound in 5 % PEG3350 by UV/visible spectroscopy; in short: as §1
# [6] = Solubility of the compound in 10 % PEG3350 by UV/visible spectroscopy; in short: as §1
# [7] = Solubility of the compound in 5 % MeOH by UV/visible spectroscopy; in short: as §1
# [8] = Solubility of the compound in 10 % MeOH by UV/visible spectroscopy; in short: as §1
# [9] = Solubility of the compound in 10 % glycerol by UV/visible spectroscopy; in short: as §1
# [10] = Solubility of the compound in 2.5 % MeOH by UV/visible spectroscopy; in short: as §1
# [11] = Solubility of the compound in 10 % DMF by UV/visible spectroscopy; in short: as §1
# [12] = Solubility of the compound in 2.5 % glycerol by UV/visible spectroscopy; in short: as §1
# [13] = Solubility of the compound in 5 % glycerol by UV/visible spectroscopy; in short: as §1
# [14] = Solubility of the compound in 2.5 % DMF by UV/visible spectroscopy; in short: as §1
# [15] = Solubility of the compound in 5 % DMF by UV/visible spectroscopy; in short: as §1
# [16] = Solubility of the compound in 5 % DMSO by UV/visible spectroscopy; in short: as §1
# [17] = Solubility of the compound in 10 % DMSO by UV/visible spectroscopy; in short: as §1
# [18] = Solubility of the compound in 2.5 % DMSO by UV/visible spectroscopy; in short: as §1
structure (smiles),measurement,setting,value
Cc1cc2occ(CN(C)CCN(C)Cc3cn(-c4cccc(C(F)(F)F)c4)c4ccccc34)c(=O)c2cc1C,solubility,[1],10 µM
same,solubility,[2],90 µM
same,solubility,[3],97 µM
same,solubility,[4],> 100 µM
same,solubility,[5],84 µM
same,solubility,[6],96 µM
same,solubility,[7],58 µM
same,solubility,[8],83 µM
same,solubility,[9],28 µM
same,solubility,[10],37 µM
same,solubility,[11],82 µM
same,solubility,[12],15 µM
same,solubility,[13],19 µM
same,solubility,[14],35 µM
same,solubility,[15],58 µM
same,solubility,[16],52 µM
same,solubility,[17],79 µM
same,solubility,[18],33 µM
